Published values of several laboratories.
Each line is one published result; the experiments were not run side by side.
Target: Interleukin-1 receptor-associated kinase 4 (IRAK4, Homo sapiens, UniProt Q9NWZ3)
One construct used (Q9NWZ3 1-460): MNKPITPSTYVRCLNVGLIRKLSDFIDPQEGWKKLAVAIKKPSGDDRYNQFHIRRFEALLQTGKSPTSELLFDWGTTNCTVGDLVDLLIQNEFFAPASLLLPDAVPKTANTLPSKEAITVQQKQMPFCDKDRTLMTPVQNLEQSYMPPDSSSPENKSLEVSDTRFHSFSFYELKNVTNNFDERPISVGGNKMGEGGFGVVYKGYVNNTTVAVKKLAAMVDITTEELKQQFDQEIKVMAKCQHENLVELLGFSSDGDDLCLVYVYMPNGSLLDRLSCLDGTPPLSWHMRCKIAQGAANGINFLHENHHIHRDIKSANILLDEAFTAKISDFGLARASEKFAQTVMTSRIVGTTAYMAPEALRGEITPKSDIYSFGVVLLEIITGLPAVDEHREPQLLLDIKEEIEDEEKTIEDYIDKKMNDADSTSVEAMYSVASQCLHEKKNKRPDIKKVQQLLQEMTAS

Structure (SMILES)	observed	mode	technique	tested at	quantity	value
COc1ncccc1-c1cnn2ccc(N3CCN(C(=O)OC(C)C)CC3)nc12	binding	–	competition with immobilised ligand	1 µM	remaining binding	100%
Nc1ncc(-c2nc(N3CCOCC3)nc(N3CCOCC3)n2)c(C(F)F)n1	binding	–	competition with immobilised ligand	10 µM	remaining binding	72%
Cn1cc(-c2cccc(N3CCc4c(sc5c4CC(C)(C)C5)C3=O)c2CO)cc(Nc2ccncn2)c1=O	enzyme activity	inhibitor	–	1 µM	inhibition	6%
C#Cc1n[nH]c2c(-c3cn([C@@H](C)c4ccccn4)c(=O)[nH]c3=O)cc(F)cc12	enzyme activity	inhibitor	–	0.1 µM	inhibition	14.7%
Cn1cc(-c2cc(F)cc(N3CCn4c(cc5c4CCCC5)C3=O)c2CO)cc(Nc2ccc(N3CCN(C4COC4)CC3)cn2)c1=O	enzyme activity	inhibitor	–	0.1 µM	inhibition	8%
O=c1[nH]c2ccccc2n1C1CCN(Cc2ccc(-c3[nH]c4cc5ncnc5cc4nc3-c3ccccc3)cc2)CC1	cell-free assay	–	–	0.5 µM	remaining signal	201%
COc1cc(Nc2ncc(F)c(Nc3ccc4c(n3)NC(=O)C(C)(C)O4)n2)cc(OC)c1OC	binding	–	–	10 µM	inhibition	96%
C#Cc1n[nH]c2c(-c3cn([C@@H](C)c4ccccc4)c(=O)[nH]c3=O)cc(F)cc12	enzyme activity	inhibitor	–	0.1 µM	inhibition	11.7%
N#CC1(c2ccccn2)CCN(Cc2cc(C(=O)O)c(=O)n3ccccc23)CC1	cell-free assay	–	competition with immobilised ligand	1 µM	remaining binding	83%
Cc1nn(C)cc1-c1nc2c(N3CCN(Cc4ccc(Cl)cc4)CC3)c(Cl)cnc2[nH]1	binding	–	competition with immobilised ligand	1 µM	remaining binding	74%
CC(C)(C)c1cc(C=C(C#N)C#N)cc(Br)c1O	enzyme activity	inhibitor	–	0.5 µM	remaining activity	182%
Cn1cncc1[C@@](O)(COc1ccc(C#N)cc1-c1ccc(OC(F)(F)F)cc1)c1ccc(C#N)cc1	cell-free assay	–	competition with immobilised ligand	1 µM	remaining binding	80%
